# Reference: paper PMC7313255 (Biology of Reproduction, 2020)
# Values joined by “and” are separate entries in the source; they are usually repeats but may differ in a detail not shown here. Equal entries are not always repeated. Structures can show the parent of a compound that is named as a salt. Where two headings read alike, the source gives them in different places. Positions of bridges follow the written chain, without caps; N, C: chain ends. Non-standard residues stand in square brackets, D forms with d. Residues, ends and D or L forms follow the SMILES beside them. Orn = NCCC[C@H](N)C(=O)O; Mpa = O=C(O)CCS
# Key:
# [1] = cited from earlier work
# [2] = target: cloned human V1AR; conditions: read-out: Ki (affinity), cloned human V1AR; two literature values; cited from earlier work
# [3] = sheep, epitheliochoral placenta; cited from earlier work
# [4] = up to 2.5 mg barusiban/kg body weight/day from day 85 of gestation until delivery; cited from earlier work
# [5] = cited from earlier work; remark: listed apart in the source
# [6] = quantitative whole-body autoradiography; assay type: in vivo; conditions: marmoset; normally below the limit of quantification; unpublished data
# [7] = Placental transfer in cynomolgus monkeys; assay type: in vivo, cynomolgus monkeys (Macaca fascicularis); conditions: cynomolgus monkey
# Method in brief: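 Three pregnant monkeys, gestation day 150 ± 1. Test compound infused intravenously (saphenous vein) over 2 h to 300 µg/kg in 5 mL/kg, from a 10 mg/mL stock in 0.04 M acetate pH 4.3 diluted in saline. Maternal brachial plasma taken pre-dose, 1 and 2 h. Umbilical venous plasma and amniotic fluid taken at C-section under ketamine/xylazine. Plasma measured by RIA, amniotic fluid by LC-MS/MS; paired t-test.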
# [8] = tested on: oxytocin-induced uterine contractions; conditions: cited from earlier work
# [9] = Placental transfer in rabbits; assay type: in vivo, New Zealand white rabbits; conditions: rabbit
# Method in brief: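 Pregnant rabbits (5–6 months, 3.0–4.4 kg) given the radiolabelled test compound by ear-vein bolus daily on gestation days 24–30: mean 3.01 mg/kg, 522 kBq/kg, in 0.9% saline. Three dams per time point killed by barbiturate at 10 min, 1, 3 and 10 h after dosing. Maternal ear-artery blood taken; from one fetus per sex, cardiac blood and tissues taken. Liquid scintillation counting; levels expressed as % of maternal peak.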
# [10] = assay type: in vitro ADME, human
# Method in brief: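 Term placentas (39–41 weeks, no chorioamnionitis) perfused ex vivo as double-sided open cotyledon at 36.5 °C; fetal flow 2 mL/min, maternal 10 mL/min. Test compound 1.2 µM (1 µg/mL) in perfusate with antipyrine 531 µM co-infused. Fetal venous samples at 1–120 min; Evans blue integrity check. LC-MS/MS for test compound, spectrophotometry for antipyrine; trapezoidal AUC ratio; mean ± SD.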
# [11] = tested on: vasopressin-induced contractions of isolated term-pregnant human myometrium; conditions: cited from earlier work
# [12] = quantitative whole-body autoradiography; assay type: in vivo; conditions: rat; all sampling times; limit of quantitation 40 pmoles/g; unpublished data
smiles,measurement,setting,value
CC(NCCc1ccc(O)cc1)C(O)c1ccc(O)cc1 (centres unmarked) [ritodrine hydrochloride],placental transfer,"[1]; in humans, long-term treatment",70%
same,placental transfer,"[1]; in humans, short-term treatment",26%
CCOc1ccc(C[C@H]2NC(=O)CCSSC[C@@H](C(=O)N3CCC[C@H]3C(=O)N[C@@H](CCCN)C(=O)NCC(N)=O)NC(=O)[C@H](CC(N)=O)NC(=O)[C@H]([C@@H](C)O)NC(=O)[C@H]([C@@H](C)CC)NC2=O)cc1 [atosiban] ([Mpa][dY](Et)ITNCP[Orn]G-NH2; disulfide 1-6 (inferred); C-terminus assumed),Ki,[2],3.5 nM and 4.7 nM
same,placental transfer,"[1]; in vivo, pregnant women at term",12%
same,placental transfer,[3],could not be detected
CC[C@@H](C)[C@@H]1NC(=O)[C@H]([C@@H](C)CC)NC(=O)[C@@H](Cc2c[nH]c3ccccc23)NC(=O)CCSCC[C@@H](C(=O)N(C)[C@H](CO)CCCN)NC(=O)[C@H](CC(N)=O)NC1=O [barusiban],effects in the mother or offspring,[4],no barusiban-related effects
same,effect over the placebo group (women who did not deliver within 48 h),[5]; Phase II clinical trial,did not demonstrate a statistically significant effect
same,fetal and neonatal adverse events with maternal barusiban,"[5]; clinical study, did not differ from placebo",very low level of fetal and neonatal adverse events
same,radioactivity in fetal brain (QWBA),[6],< 12 pmoles/g tissue
same,increase of maternal plasma barusiban from 1 h to 2 h,[7]; individual values of two animals,40.4% and 54.6%
same,mean amniotic barusiban at C-section as % of the maternal plasma after 2 h,"[7]; iv infusion 2 h to 300 μg/kg, n = 3",1.9%
same,decrease of maternal plasma barusiban from 1 h to 2 h,[7]; third animal,5.0%
same,reduction of induced uterine contractions compared with fenoterol,[8]; cynomolgus monkey,more effective than fenoterol
same,reduction of oxytocin-induced uterine contractions compared with atosiban,"[8]; pregnant cynomolgus monkey, action also longer lasting",more potent
same,barusiban level in other fetal tissues as % of the maternal blood,"[9]; 10 min post-dose, or less than LLOQ",< 1%
same,barusiban in most fetal tissue samples as % of the maternal peak blood level,"[9]; 1 h post-dose, or less than LLOQ",less than 1%
same,fetal blood barusiban as % of that after 10 min,[9]; 1 h post-dose,79.3%
same,fetal blood barusiban as % of the peak maternal level,[9]; 1 h post-dose,4.2%
same,fetal plasma barusiban as % of the peak maternal level,[9]; 1 h post-dose,5.0%
same,maternal blood barusiban as % of the maximum level,[9]; 1 h post-dose,32.8%
same,maternal plasma barusiban as % of the maximum level,[9]; 1 h post-dose,35.2%
same,maternal blood barusiban as % of its maximum level,[9]; 3 h post-dose,6.1%
same,maternal plasma barusiban as % of its maximum level,[9]; 3 h post-dose,7.9%
same,fetal adrenal barusiban as % of the maximal maternal blood level,"[9]; 10 h post-dose, one adrenal",12.0%
same,barusiban in all other fetal tissues as % of peak maternal blood level,"[9]; 10 h post-dose, or less than LLOQ",less than 1%
same,amniotic fluid barusiban as % of the maximal maternal blood level,[9]; 10 h post-dose,5.7%
same,fetal blood barusiban as % of initial maternal level,[9]; 10 h post-dose,less than 2%
same,fetal plasma barusiban as % of initial maternal level,[9]; 10 h post-dose,less than 3%
same,maternal blood barusiban as % of the first determination,[9]; 10 h post-dose,less than 1%
same,maternal plasma barusiban as % of the first determination,[9]; 10 h post-dose,less than 2%
same,AUC ratio of barusiban to antipyrine,"[10]; ex vivo perfused human cotyledon, mean of ratios ± SD, n = 13, SD",36 ± 11%
same,effect on vasopressin-induced contractions,[11],practically no effect
same,barusiban in the fetuses (QWBA),[12],< 40 pmol/g
O=S(=O)([O-])[O-].[Mg+2] [MgSO4],placental transfer,[1]; in humans,up to 100%
"Cc1cc(=O)n(-c2ccccc2)n1C [antipyrine, reference compound]",transfer of antipyrine relative to barusiban,"[10]; human placental single cotyledon, comparator",approximately three times greater
